ChEMBL document CHEMBL1649151, “Urinary bactericidal activity of Doripenem versus that of levofloxacin in patients with complicated urinary tract infections or pyelonephritis” (Antimicrob Agents Chemother, 2009)
In brackets after ≈: the same amount, converted by molar mass.

Assays:
Pseudomonas aeruginosa [1] = experiment: Antimicrobial activity against Pseudomonas aeruginosa 1134642 isolated from patient with pyelonephritis assessed as >3-log reduction in urinary bacterial titer after 20 hrs; format: functional, Urine
Outline: (§1)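 Patient urine was collected on day 3 of i.v. therapy (steady state) over 4-h intervals after infusion start, stored at –80°C, and sterile filtered. It was twofold serially diluted (1:0 to 1:131,072) in the patient's own pre-dose drug-free urine, inoculated to 1.0 x 10^6–9.5 x 10^6 CFU/ml, and incubated for 18 h at 37°C. Subcultures were grown on blood agar for 24 h. The UBT is the reciprocal of the highest dilution giving >99.9% kill.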

Enterococcus faecalis [2] = experiment: Antimicrobial activity against Enterococcus faecalis 1780065 B-B isolated from patient with pyelonephritis assessed as >3-log reduction in urinary bacterial titer after 16 hrs; format: functional, Urine
Outline: (§2)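 Urine was collected before dosing and on day 3 of i.v. therapy (steady state), in 4-h intervals from infusion start (0–4 to 20–24 h), stored at −80°C and sterile filtered. It was serially diluted twofold (1:0 to 1:131,072) in the patient's drug-free pre-dose urine. Microdilution used an inoculum of 1.0 x 10^6–9.5 x 10^6 CFU/ml, incubated 18 h at 37°C, then subcultured 24 h on blood agar. The endpoint was >99.9% kill, reported as reciprocal titer.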

[3] = tested on: Staphylococcus epidermidis; experiment: Antimicrobial activity against Staphylococcus epidermidis 1949822 B-J isolated from patient with pyelonephritis by Etest; format: functional
Proteus mirabilis [4] = experiment: Antimicrobial activity against Proteus mirabilis 1134841 isolated from patient with pyelonephritis assessed as >3-log reduction in urinary bacterial titer after 24 hrs; format: functional, Urine; outline: as §1
Staphylococcus aureus [5] = experiment: Antimicrobial activity against Staphylococcus aureus 1134684 isolated from patient with pyelonephritis assessed as >3-log reduction in urinary bacterial titer after 4 hrs; format: functional, Urine; outline: as §1
Escherichia coli [6] = experiment: Antimicrobial activity against Escherichia coli 1949820 B-N isolated from patient with pyelonephritis assessed as >3-log reduction in urinary bacterial titer after 12 hrs; format: functional, Urine
Outline: (§3)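 Urine was collected on day 3 of i.v. therapy (steady state) over 4-h intervals from infusion start (0–4 to 20–24 h), stored at –80°C and sterile filtered. It was serially diluted twofold (1:0 up to 1:131,072) in the patient's own pre-dose drug-free urine. Microdilution used a final inoculum of 1.0 x 10^6 to 9.5 x 10^6 CFU/ml, incubated 18 h at 37°C in air. 10 µl was subcultured onto 5% blood Columbia agar for 24 h at 37°C. The bactericidal endpoint was >99.9% (>3-log) kill, reported as a reciprocal titer.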

Escherichia coli [7] = experiment: Antimicrobial activity against Escherichia coli 1949820 B-N isolated from patient with pyelonephritis assessed as >3-log reduction in urinary bacterial titer after 20 hrs; format: functional, Urine; outline: as §3
Staphylococcus aureus [8] = experiment: Antimicrobial activity against Staphylococcus aureus 1134684 isolated from patient with pyelonephritis assessed as >3-log reduction in urinary bacterial titer after 12 hrs; format: functional, Urine; outline: as §1
Proteus mirabilis [9] = experiment: Antimicrobial activity against Proteus mirabilis 1134841 isolated from patient with pyelonephritis assessed as >3-log reduction in urinary bacterial titer after 12 hrs; format: functional, Urine; outline: as §1
Pseudomonas aeruginosa [10] = experiment: Antimicrobial activity against Pseudomonas aeruginosa 1134642 isolated from patient with pyelonephritis assessed as >3-log reduction in urinary bacterial titer after 24 hrs; format: functional, Urine; outline: as §1
Proteus mirabilis [11] = experiment: Antimicrobial activity against Proteus mirabilis 1134841 isolated from patient with pyelonephritis by Etest; format: functional
[12] = Drug excretion in pyelonephritis patient urine at 500 mg/kg, iv administered every 8 hrs; format: ADME, organism-based; design: dose 500 mg/kg, route intravenous; settings: human, read-out: Activity
Enterococcus faecalis [13] = experiment: Antimicrobial activity against Enterococcus faecalis 1780065 B-B isolated from patient with pyelonephritis assessed as >3-log reduction in urinary bacterial titer after 20 hrs; format: functional, Urine; outline: as §2
Pseudomonas aeruginosa [14] = experiment: Antimicrobial activity against Pseudomonas aeruginosa 1134642 isolated from patient with pyelonephritis assessed as >3-log reduction in urinary bacterial titer after 8 hrs; format: functional, Urine; outline: as §1
Escherichia coli [15] = experiment: Antimicrobial activity against Escherichia coli 1135121 isolated from patient with pyelonephritis assessed as >3-log reduction in urinary bacterial titer after 16 hrs; format: functional, Urine; outline: as §2
Pseudomonas aeruginosa [16] = experiment: Antimicrobial activity against Pseudomonas aeruginosa […] assessed as >3-log reduction in urinary bacterial titer after 12 hrs; format: functional, Urine; outline: as §1
Pseudomonas aeruginosa [17] = experiment: Antimicrobial activity against Pseudomonas aeruginosa 1134642 isolated from patient with pyelonephritis assessed as >3-log reduction in urinary bacterial titer after 4 hrs; format: functional, Urine; outline: as §1
Enterococcus faecalis [18] = experiment: Antimicrobial activity against Enterococcus faecalis 1780065 B-B isolated from patient with pyelonephritis assessed as >3-log reduction in urinary bacterial titer after 4 hrs; format: functional, Urine; outline: as §2
Pseudomonas aeruginosa [19] = experiment: Antimicrobial activity against Pseudomonas aeruginosa 1134642 isolated from patient with pyelonephritis assessed as >3-log reduction in urinary bacterial titer after 12 hrs; format: functional, Urine; outline: as §1
Staphylococcus aureus [20] = experiment: Antimicrobial activity against Staphylococcus aureus 1134684 isolated from patient with pyelonephritis by Etest; format: functional
Escherichia coli [21] = experiment: Antimicrobial activity against Escherichia coli 1135121 isolated from patient with pyelonephritis assessed as >3-log reduction in urinary bacterial titer after 8 hrs; format: functional, Urine; outline: as §2
Escherichia coli [22] = experiment: Antimicrobial activity against Escherichia coli 1949820 B-N isolated from patient with pyelonephritis assessed as >3-log reduction in urinary bacterial titer after 8 hrs; format: functional, Urine; outline: as §3
Escherichia coli [23] = experiment: Antimicrobial activity against Escherichia coli 1949821 B-M isolated from patient with pyelonephritis assessed as >3-log reduction in urinary bacterial titer after 16 hrs; format: functional, Urine; outline: as §3
Escherichia coli [24] = experiment: Antimicrobial activity against Escherichia coli 1135121 isolated from patient with pyelonephritis by Etest; format: functional
Escherichia coli [25] = experiment: Antimicrobial activity against Escherichia coli 1135121 isolated from patient with pyelonephritis assessed as >3-log reduction in urinary bacterial titer after 20 hrs; format: functional, Urine; outline: as §2
Pseudomonas aeruginosa [26] = experiment: Antimicrobial activity against Pseudomonas aeruginosa […] assessed as >3-log reduction in urinary bacterial titer after 16 hrs; format: functional, Urine; outline: as §1
Staphylococcus aureus [27] = experiment: Antimicrobial activity against Staphylococcus aureus 1134684 isolated from patient with pyelonephritis assessed as >3-log reduction in urinary bacterial titer after 20 hrs; format: functional, Urine; outline: as §1
Enterococcus faecalis [28] = experiment: Antimicrobial activity against Enterococcus faecalis 1780065 B-B isolated from patient with pyelonephritis assessed as >3-log reduction in urinary bacterial titer after 24 hrs; format: functional, Urine; outline: as §2
Escherichia coli [29] = experiment: Antimicrobial activity against Escherichia coli 1135121 isolated from patient with pyelonephritis assessed as >3-log reduction in urinary bacterial titer after 12 hrs; format: functional, Urine; outline: as §2
Pseudomonas aeruginosa [30] = experiment: Antimicrobial activity against Pseudomonas aeruginosa […] assessed as >3-log reduction in urinary bacterial titer after 24 hrs; format: functional, Urine; outline: as §1
Escherichia coli [31] = experiment: Antimicrobial activity against Escherichia coli 1949820 B-N isolated from patient with pyelonephritis assessed as >3-log reduction in urinary bacterial titer after 16 hrs; format: functional, Urine; outline: as §3
Pseudomonas aeruginosa [32] = experiment: Antimicrobial activity against Pseudomonas aeruginosa ATCC 27853 isolated from patient with pyelonephritis by Etest; format: functional
Proteus mirabilis [33] = experiment: Antimicrobial activity against Proteus mirabilis 1134841 isolated from patient with pyelonephritis assessed as >3-log reduction in urinary bacterial titer after 8 hrs; format: functional, Urine; outline: as §1
Staphylococcus aureus [34] = experiment: Antimicrobial activity against Staphylococcus aureus 1134684 isolated from patient with pyelonephritis assessed as >3-log reduction in urinary bacterial titer after 8 hrs; format: functional, Urine; outline: as §1
Pseudomonas aeruginosa [35] = experiment: Antimicrobial activity against Pseudomonas aeruginosa 1134642 isolated from patient with pyelonephritis assessed as >3-log reduction in urinary bacterial titer after 16 hrs; format: functional, Urine; outline: as §1
Proteus mirabilis [36] = experiment: Antimicrobial activity against Proteus mirabilis 1134841 isolated from patient with pyelonephritis assessed as >3-log reduction in urinary bacterial titer after 16 hrs; format: functional, Urine; outline: as §1

SMILES: C[C@@H](O)[C@H]1C(=O)N2C(C(=O)O)=C(S[C@@H]3CN[C@H](CNS(N)(=O)=O)C3)[C@H](C)[C@H]12 [DORIPENEM]
- urinary bactericidal titer (Pseudomonas aeruginosa [1]): 4096 reciprocal titer
- Time (Enterococcus faecalis [2]): 48 h
- MIC [3]: > 32 µg/mL
- urinary bactericidal titer (Proteus mirabilis [4]): 512 reciprocal titer
- urinary bactericidal titer (Staphylococcus aureus [5]): 8 reciprocal titer
- urinary bactericidal titer (Escherichia coli [6]): 32800
- urinary bactericidal titer (Escherichia coli [7]): 32800
- urinary bactericidal titer (Staphylococcus aureus [8]): 12 reciprocal titer
- urinary bactericidal titer (Proteus mirabilis [9]): 6140 reciprocal titer
- urinary bactericidal titer (Pseudomonas aeruginosa [10]): 1280 reciprocal titer
- MIC (Proteus mirabilis [11]): 0.03 µg/mL (≈ 0.0713 µM)
- dose excreted at 8 h [12]: 80%
- urinary bactericidal titer (Enterococcus faecalis [13]): 256 reciprocal titer
- urinary bactericidal titer (Pseudomonas aeruginosa [14]): 1024 reciprocal titer
- urinary bactericidal titer (Escherichia coli [15]): 8192 reciprocal titer
- urinary bactericidal titer (Pseudomonas aeruginosa [16]): 3070 reciprocal titer
- urinary bactericidal titer (Pseudomonas aeruginosa [17]): 4096 reciprocal titer
- urinary bactericidal titer (Enterococcus faecalis [18]): 128 reciprocal titer
- urinary bactericidal titer (Pseudomonas aeruginosa [19]): 6140 reciprocal titer
- MIC (Staphylococcus aureus [20]): 32 µg/mL (≈ 76.1 µM)
- urinary bactericidal titer (Escherichia coli [21]): 24600 titer
- urinary bactericidal titer (Escherichia coli [22]): 12300 titer
- Time (Escherichia coli [23]): 8192 h
- MIC (Escherichia coli [24]): ≤ 0.015 µg/mL
- urinary bactericidal titer (Escherichia coli [25]): 32800 titer
- urinary bactericidal titer (Pseudomonas aeruginosa [26]): 1540 reciprocal titer
- urinary bactericidal titer (Staphylococcus aureus [27]): 8 reciprocal titer
- Time (Enterococcus faecalis [28]): 32 h
- urinary bactericidal titer (Escherichia coli [29]): 65500 titer
- urinary bactericidal titer (Pseudomonas aeruginosa [30]): 512 reciprocal titer
- Time (Escherichia coli [31]): 8192 h
- MIC (Pseudomonas aeruginosa [32]): 0.12 µg/mL (≈ 0.285 µM)
- urinary bactericidal titer (Proteus mirabilis [33]): 1024 reciprocal titer
- urinary bactericidal titer (Staphylococcus aureus [34]): 4 reciprocal titer
- urinary bactericidal titer (Pseudomonas aeruginosa [35]): 2048 reciprocal titer
- urinary bactericidal titer (Proteus mirabilis [36]): 1540 reciprocal titer

SMILES: C[C@H]1COc2c(N3CCN(C)CC3)c(F)cc3c(=O)c(C(=O)O)cn1c23.C[C@H]1COc2c(N3CCN(C)CC3)c(F)cc3c(=O)c(C(=O)O)cn1c23.O [LEVOFLOXACIN]
- urinary bactericidal titer (Pseudomonas aeruginosa [1]): 1 reciprocal titer
- Time (Enterococcus faecalis [2]): 16 h
- MIC [3]: 8 µg/mL
- urinary bactericidal titer (Proteus mirabilis [4]): 0 reciprocal titer
- urinary bactericidal titer (Staphylococcus aureus [5]): 8 reciprocal titer
- Time (Escherichia coli [6]): 0.5 h
- Time (Escherichia coli [7]): 1 h
- urinary bactericidal titer (Staphylococcus aureus [8]): 4 reciprocal titer
- urinary bactericidal titer (Proteus mirabilis [9]): 0 reciprocal titer
- urinary bactericidal titer (Pseudomonas aeruginosa [10]): 0 reciprocal titer
- MIC (Proteus mirabilis [11]): > 8 µg/mL
- dose excreted at 8 h [12]: 80%
- urinary bactericidal titer (Enterococcus faecalis [13]): 8 reciprocal titer
- urinary bactericidal titer (Pseudomonas aeruginosa [14]): 2 reciprocal titer
- urinary bactericidal titer (Escherichia coli [15]): 2.5 reciprocal titer
- urinary bactericidal titer (Pseudomonas aeruginosa [16]): 8 reciprocal titer
- urinary bactericidal titer (Pseudomonas aeruginosa [17]): 2 reciprocal titer
- urinary bactericidal titer (Enterococcus faecalis [18]): 32 reciprocal titer
- urinary bactericidal titer (Pseudomonas aeruginosa [19]): 1 reciprocal titer
- MIC (Staphylococcus aureus [20]): 4 µg/mL
- urinary bactericidal titer (Escherichia coli [21]): 8 titer
- urinary bactericidal titer (Escherichia coli [22]): 2 titer
- Time (Escherichia coli [23]): 48 h
- MIC (Escherichia coli [24]): 4 µg/mL
- urinary bactericidal titer (Escherichia coli [25]): 3 titer
- urinary bactericidal titer (Pseudomonas aeruginosa [26]): 8 reciprocal titer
- urinary bactericidal titer (Staphylococcus aureus [27]): 2 reciprocal titer
- Time (Enterococcus faecalis [28]): 6 h
- urinary bactericidal titer (Escherichia coli [29]): 3 titer
- urinary bactericidal titer (Pseudomonas aeruginosa [30]): 4 reciprocal titer
- Time (Escherichia coli [31]): 0.5 h
- MIC (Pseudomonas aeruginosa [32]): 0.25 µg/mL
- urinary bactericidal titer (Proteus mirabilis [33]): 0 reciprocal titer
- urinary bactericidal titer (Staphylococcus aureus [34]): 4 reciprocal titer
- urinary bactericidal titer (Pseudomonas aeruginosa [35]): 1 reciprocal titer
- urinary bactericidal titer (Proteus mirabilis [36]): 0 reciprocal titer
